Results reported in ChEMBL document CHEMBL1131028, “Nucleosides and nucleotides. 177. 9-(6,7-dideoxy-beta-D-allo-hept-5- ynofuranosyl)adenine: a selective and potent ligand for P3 purinoceptor-like protein” (J Med Chem, 1998).
Calls of active or inactive are those of the source. The rule behind the calls is not given here.

What was measured:
[1] = biological target: Adenosine receptor A2a (Rattus norvegicus) (UniProt P30543); conditions: Membrane, 100 uM
[2] = biological target: T1, Adenosine receptor A1 (Rattus norvegicus, UniProt P25099); assay: Inhibition of [3H]- DPCPX binding to Adenosine A1 receptor ofrat brain membranes
T1 sequence (P25099 whole entry): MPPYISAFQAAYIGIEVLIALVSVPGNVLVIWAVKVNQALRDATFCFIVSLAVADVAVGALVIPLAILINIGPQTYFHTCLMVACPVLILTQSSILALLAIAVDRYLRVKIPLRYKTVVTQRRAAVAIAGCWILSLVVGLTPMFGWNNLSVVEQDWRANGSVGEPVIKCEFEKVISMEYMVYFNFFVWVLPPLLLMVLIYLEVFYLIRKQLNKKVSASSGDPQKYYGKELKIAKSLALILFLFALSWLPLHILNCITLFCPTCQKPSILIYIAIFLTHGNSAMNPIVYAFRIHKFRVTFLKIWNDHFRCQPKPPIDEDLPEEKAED

[3] = biological target: T2, Adenosine receptor A3 (Rattus norvegicus) (UniProt P28647); assay: Inhibition of [125I]AB-MECA (0.15 nM) binding to Adenosine A3 receptor of RBL-2H3 cell membranes; No inhibition at 10 uM; format: cell-based
T2 sequence (whole entry): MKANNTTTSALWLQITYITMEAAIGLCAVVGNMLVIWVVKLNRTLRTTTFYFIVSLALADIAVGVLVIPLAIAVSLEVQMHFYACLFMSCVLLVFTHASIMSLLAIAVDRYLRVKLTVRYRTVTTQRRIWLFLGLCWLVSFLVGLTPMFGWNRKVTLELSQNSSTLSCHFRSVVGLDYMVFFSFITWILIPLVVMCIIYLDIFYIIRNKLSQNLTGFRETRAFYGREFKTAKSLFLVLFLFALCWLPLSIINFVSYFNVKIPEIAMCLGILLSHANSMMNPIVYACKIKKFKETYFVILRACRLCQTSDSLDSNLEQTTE

[4] = biological target: P3 purinoceptor; assay: Binding activity was evaluated on P3 purinoceptor-like protein from rat brain membranes by using [3H]NECA (40 nM).
How it was run: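 Partially purified P3LP: rat brain membranes solubilized in CHAPS, then hydroxylapatite chromatography; A1, A2A, A2B and A3 adenosine receptors and adenotin absent from the preparation.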

[5] = biological target: T3, Adenosine receptor A1 (Rattus norvegicus) (UniProt P25099); assay: Inhibition of [3H]- DPCPX binding to Adenosine A1 receptor of rat brain membranes at 10 uM; format: cell membranes; conditions: Membrane
T3 sequence (whole entry): T1 sequence (P25099 whole entry)
How it was run: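 Rat brain membranes labelled with [3H]DPCPX (2 nM) to measure A1 receptor binding; test compound displacement read as percent inhibition at a single concentration.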

[6] = biological target: T4, Adenosine receptor A2b (Rattus norvegicus) (UniProt P29276); assay: Activity against Adenosine A2B receptor as cAMP production in VA-13 cells; No inhibition at 100 uM; format: functional, cell-based
T4 sequence (whole entry): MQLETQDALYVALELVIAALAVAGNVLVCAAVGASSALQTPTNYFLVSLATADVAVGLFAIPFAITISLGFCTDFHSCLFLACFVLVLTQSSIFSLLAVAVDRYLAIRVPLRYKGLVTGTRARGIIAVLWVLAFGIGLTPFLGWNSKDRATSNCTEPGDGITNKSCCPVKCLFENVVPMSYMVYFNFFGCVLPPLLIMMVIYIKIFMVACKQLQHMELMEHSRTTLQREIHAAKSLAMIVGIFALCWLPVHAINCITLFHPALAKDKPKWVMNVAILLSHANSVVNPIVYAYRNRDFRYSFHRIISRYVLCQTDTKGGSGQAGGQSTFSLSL

[7] = biological target: T2, Adenosine receptor A3 (Rattus norvegicus); assay: Inhibition of [125I]AB-MECA (0.15 nM) binding to Adenosine A3 receptor of RBL-2H3 cell membranes; No inhibition at 10 uM

Chain of Adenosine receptor A2a (Rattus norvegicus) (P30543 whole entry): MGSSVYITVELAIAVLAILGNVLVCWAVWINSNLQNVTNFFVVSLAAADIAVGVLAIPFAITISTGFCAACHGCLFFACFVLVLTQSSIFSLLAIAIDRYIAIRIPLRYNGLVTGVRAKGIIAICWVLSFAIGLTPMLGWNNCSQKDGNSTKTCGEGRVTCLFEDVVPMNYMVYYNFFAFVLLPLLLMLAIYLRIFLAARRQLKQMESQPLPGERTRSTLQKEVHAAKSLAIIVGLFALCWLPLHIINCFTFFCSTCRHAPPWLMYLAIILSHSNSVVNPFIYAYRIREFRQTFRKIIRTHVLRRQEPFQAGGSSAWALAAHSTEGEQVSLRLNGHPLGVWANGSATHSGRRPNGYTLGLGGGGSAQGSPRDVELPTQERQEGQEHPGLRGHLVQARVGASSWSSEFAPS

Structure (SMILES) | Ki [4] [µM] | further results
C#C[C@H](O)[C@H]1OC(n2cnc3c(N)ncnc32)[C@H](O)[C@@H]1O (stereo not given in full) | 0.019 | inhibition [1]: 40%; Inhibition [2]: 33%; inhibition [3]: inactive
Nc1ncnc2c1ncn2C1O[C@H](CCl)[C@@H](O)[C@H]1O (stereo not given in full) | 0.084 | –
N#C[C@H]1OC(n2cnc3c(N)ncnc32)[C@H](O)[C@@H]1O (stereo not given in full) | 0.064 | –
CCCSC[C@H]1OC(n2cnc3c(N)ncnc32)[C@H](O)[C@@H]1O (stereo not given in full) | 1.1 | –
C#C[C@@H](O)[C@H]1OC(n2cnc3c(N)ncnc32)[C@H](O)[C@@H]1O (stereo not given in full) | 0.45 | inhibition [5]: 21%; inhibition [6]: inactive; inhibition [1]: 40%; inhibition [7]: inactive
CNC(=O)[C@H]1O[C@@H](n2cnc3c(N)ncnc32)[C@H](O)[C@@H]1O | 0.051 | –
CCNC(=O)[C@H]1O[C@@H](n2cnc3c(N)ncnc32)[C@H](O)[C@@H]1O [NECA] | 0.037 | –

More lines, main results first:

Ki [4] [µM] | Structure (SMILES) | further results
0.07 | Nc1ncnc2c1ncn2C1O[C@H](CSCc2ccccc2)[C@@H](O)[C@H]1O (stereo not given in full) | –
0.081 | [N-]=[N+]=NC[C@H]1OC(n2cnc3c(N)ncnc32)[C@H](O)[C@@H]1O (stereo not given in full) | –
21 | CN(C)C(=O)[C@H]1OC(n2cnc3c(N)ncnc32)[C@H](O)[C@@H]1O (stereo not given in full) | –
0.064 | NC(=O)[C@H]1OC(n2cnc3c(N)ncnc32)[C@H](O)[C@@H]1O (stereo not given in full) | –
0.28 | C#C[C@H]1OC(n2cnc3c(N)ncnc32)[C@H](O)[C@@H]1O (stereo not given in full) | –
0.054 | Nc1ncnc2c1ncn2C1O[C@H](CSc2ccccc2)[C@@H](O)[C@H]1O (stereo not given in full) | –
